From ChEMBL document CHEMBL1127348, “3-Amino-5,5-dimethylhexanoic acid. Synthesis, resolution, and effects on carnitine acyltransferases” (J Med Chem, 1994)

What was measured:
[1] = biological target: T1, Carnitine O-palmitoyltransferase 1, liver isoform (Rattus norvegicus) (UniProt P32198); experiment: Percent inhibition was measured on rat liver carnitine palmitoyltransferase at 5 uM
T1 sequence (whole entry): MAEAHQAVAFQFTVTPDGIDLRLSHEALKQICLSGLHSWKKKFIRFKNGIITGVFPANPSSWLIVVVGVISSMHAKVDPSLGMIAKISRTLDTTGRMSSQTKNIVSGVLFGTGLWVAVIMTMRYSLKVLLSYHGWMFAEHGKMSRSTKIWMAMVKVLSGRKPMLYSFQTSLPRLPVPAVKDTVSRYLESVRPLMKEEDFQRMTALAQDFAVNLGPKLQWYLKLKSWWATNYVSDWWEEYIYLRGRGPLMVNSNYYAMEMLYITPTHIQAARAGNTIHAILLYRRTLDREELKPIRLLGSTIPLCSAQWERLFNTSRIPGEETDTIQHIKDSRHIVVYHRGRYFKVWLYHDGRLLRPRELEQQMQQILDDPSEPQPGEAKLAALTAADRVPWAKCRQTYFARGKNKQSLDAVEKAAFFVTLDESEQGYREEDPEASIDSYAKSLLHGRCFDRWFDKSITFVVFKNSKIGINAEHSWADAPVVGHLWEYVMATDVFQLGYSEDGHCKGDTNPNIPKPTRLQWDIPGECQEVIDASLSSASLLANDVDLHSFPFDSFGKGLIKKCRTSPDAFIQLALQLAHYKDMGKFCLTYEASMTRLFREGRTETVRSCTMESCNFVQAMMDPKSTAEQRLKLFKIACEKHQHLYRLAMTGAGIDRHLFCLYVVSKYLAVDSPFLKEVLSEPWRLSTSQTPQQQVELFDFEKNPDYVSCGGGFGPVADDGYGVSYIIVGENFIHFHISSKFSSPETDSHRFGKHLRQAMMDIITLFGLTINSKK

[2] = biological target: T2, Carnitine O-palmitoyltransferase 1, muscle isoform (Rattus norvegicus, UniProt Q63704); experiment: Tested against neonatal rat cardiac myocyte carnitine palmitoyltransferase 1
T2 sequence (Q63704 whole entry): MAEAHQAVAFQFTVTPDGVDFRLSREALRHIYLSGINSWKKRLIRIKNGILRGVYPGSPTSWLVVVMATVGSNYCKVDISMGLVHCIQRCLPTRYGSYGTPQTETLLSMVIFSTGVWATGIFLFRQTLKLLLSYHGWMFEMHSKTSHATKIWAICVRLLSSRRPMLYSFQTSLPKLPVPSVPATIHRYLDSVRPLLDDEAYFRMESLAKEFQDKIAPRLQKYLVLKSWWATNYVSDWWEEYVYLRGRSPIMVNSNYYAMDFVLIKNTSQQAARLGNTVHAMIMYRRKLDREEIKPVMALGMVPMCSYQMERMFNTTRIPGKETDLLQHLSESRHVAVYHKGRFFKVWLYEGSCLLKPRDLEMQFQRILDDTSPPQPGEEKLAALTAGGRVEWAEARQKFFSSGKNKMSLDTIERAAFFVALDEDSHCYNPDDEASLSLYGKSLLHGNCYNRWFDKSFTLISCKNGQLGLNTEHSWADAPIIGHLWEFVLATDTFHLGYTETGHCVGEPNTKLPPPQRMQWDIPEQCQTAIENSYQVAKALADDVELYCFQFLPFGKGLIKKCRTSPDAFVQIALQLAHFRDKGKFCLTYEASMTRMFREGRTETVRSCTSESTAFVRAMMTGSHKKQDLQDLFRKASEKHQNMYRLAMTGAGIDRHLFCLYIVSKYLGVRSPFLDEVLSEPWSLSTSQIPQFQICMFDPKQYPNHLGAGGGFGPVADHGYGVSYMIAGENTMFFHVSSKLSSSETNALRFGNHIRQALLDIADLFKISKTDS

[3] = biological target: T3, Carnitine O-palmitoyltransferase 2, mitochondrial (Rattus norvegicus, UniProt P18886); experiment: Tested against neonatal rat cardiac myocyte carnitine palmitoyltransferase 2
T3 sequence (P18886 whole entry): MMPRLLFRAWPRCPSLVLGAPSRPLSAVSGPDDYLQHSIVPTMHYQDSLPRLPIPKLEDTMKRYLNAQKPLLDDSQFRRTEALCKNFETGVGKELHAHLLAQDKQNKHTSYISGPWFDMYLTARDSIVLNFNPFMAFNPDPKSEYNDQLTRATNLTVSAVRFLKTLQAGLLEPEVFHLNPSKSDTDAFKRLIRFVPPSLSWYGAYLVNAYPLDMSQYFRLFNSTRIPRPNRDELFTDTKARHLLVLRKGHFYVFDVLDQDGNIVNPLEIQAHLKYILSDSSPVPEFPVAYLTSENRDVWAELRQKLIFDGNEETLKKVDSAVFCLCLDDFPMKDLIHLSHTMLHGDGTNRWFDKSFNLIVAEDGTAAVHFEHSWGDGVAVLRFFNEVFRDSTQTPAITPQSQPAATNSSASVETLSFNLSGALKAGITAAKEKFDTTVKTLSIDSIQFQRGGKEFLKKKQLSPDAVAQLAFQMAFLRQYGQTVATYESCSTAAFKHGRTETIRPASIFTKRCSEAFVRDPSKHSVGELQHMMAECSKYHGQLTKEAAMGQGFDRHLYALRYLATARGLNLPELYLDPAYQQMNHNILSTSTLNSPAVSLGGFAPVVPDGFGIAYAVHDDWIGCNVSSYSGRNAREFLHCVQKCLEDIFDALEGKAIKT

[4] = biological target: T2, Carnitine O-palmitoyltransferase 1, muscle isoform; experiment: Tested against neonatal rat cardiac myocyte carnitine palmitoyltransferase 1; no effect
[5] = substrate: C[N+](C)(C)CC(N)CC(=O)[O-]; experiment: (§1) Kinetic constants tested against pigeon breast carnitine acyltransferase; conditions: Columba livia
Method in brief: (§2)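 Purified pigeon breast CAT, 25 °C, 1 mL. Reverse: 100 mM MOPS, 5 mM EDTA, 0.25 mM CoASH; started with varying D,L-acetylcarnitine; read at 232 nm. Inhibitor at 0, 5.00 or 10.00 mM final; points mean of 2–5 determinations; nonlinear regression fit.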

[6] = substrate: C[N+](C)(C)C[C@H](O)CC(=O)[O-]; experiment: as §1; conditions: Columba livia; method in brief: as §2

In the case of `CC(=O)NC(CC(=O)[O-])C[N+](C)(C)C` (configuration not stated), the inhibition [1] is reported as 15%.

Molecule `CC(C)(C)CC(O)CC(=O)O` (configuration not stated) has a Ki [2] of 3600 µM and a Ki [3] of 2800 µM.

For `CC(C)(C)C[C@H](O)CC(=O)O`, the Ki [3] was 2200 µM.

`CC(C)(C)C[C@@H](O)CC(=O)O` gave a Ki [3] of 6700 µM.

In the case of `C[N+](C)(C)C[C@H](O)CC(=O)[O-]` [LEVOCARNITINE], the Ki [2] is reported as 100 µM and the Ki [3] is reported as 100 µM.

For `CC(C)(C)CC(N)CC(=O)O` (configuration not stated), the Ki [4] was “Not Active” and the Ki [3] was 20000 µM.

`C[N+](C)(C)CC(N)CC(=O)[O-]` (configuration not stated) gave an inhibition [1] of 64%.

B1: Carnitine O-acetyltransferase (Homo sapiens), P43155 (protein)
chain: MLAFAARTVVKPLGFLKPFSLMKASSRFKAHQDALPRLPVPPLQQSLDHYLKALQPIVSEEEWAHTKQLVDEFQASGGVGERLQKGLERRARKTENWLSEWWLKTAYLQYRQPVVIYSSPGVMLPKQDFVDLQGQLRFAAKLIEGVLDFKVMIDNETLPVEYLGGKPLCMNQYYQILSSCRVPGPKQDTVSNFSKTKKPPTHITVVHNYQFFELDVYHSDGTPLTADQIFVQLEKIWNSSLQTNKEPVGILTSNHRNSWAKAYNTLIKDKVNRDSVRSIQKSIFTVCLDATMPRVSEDVYRSHVAGQMLHGGGSRLNSGNRWFDKTLQFIVAEDGSCGLVYEHAAAEGPPIVTLLDYVIEYTKKPELVRSPLVPLPMPKKLRFNITPEIKSDIEKAKQNLSIMIQDLDITVMVFHHFGKDFPKSEKLSPDAFIQMALQLAYYRIYGQACATYESASLRMFHLGRTDTIRSASMDSLTFVKAMDDSSVTEHQKVELLRKAVQAHRGYTDRAIRGEAFDRHLLGLKLQAIEDLVSMPDIFMDTSYAIAMHFHLSTSQVPAKTDCVMFFGPVVPDGYGVCYNPMEAHINFSLSAYNSCAETNAARLAHYLEKALLDMRALLQSHPRAKL
Molecule B1 has a Km [5] of 3800 µM and a Km [6] of 300 µM.
